From ChEMBL document CHEMBL1255453, “Affinity of ceftaroline and other beta-lactams for penicillin-binding proteins from Staphylococcus aureus and Streptococcus pneumoniae” (Antimicrob Agents Chemother, 2010)
In brackets after ≈: the same amount, converted by molar mass.

Tests used:
MecA [1] = biological target: T1, MecA (Staphylococcus aureus, UniProt Q7DHH4); test: Binding affinity to against methicillin-, daptomycin-resistant, vancomycin-intermediate, beta-lactamase-positive Staphylococcus aureus 25 PBP2a by competitive binding assay
T1 sequence (Q7DHH4 whole entry): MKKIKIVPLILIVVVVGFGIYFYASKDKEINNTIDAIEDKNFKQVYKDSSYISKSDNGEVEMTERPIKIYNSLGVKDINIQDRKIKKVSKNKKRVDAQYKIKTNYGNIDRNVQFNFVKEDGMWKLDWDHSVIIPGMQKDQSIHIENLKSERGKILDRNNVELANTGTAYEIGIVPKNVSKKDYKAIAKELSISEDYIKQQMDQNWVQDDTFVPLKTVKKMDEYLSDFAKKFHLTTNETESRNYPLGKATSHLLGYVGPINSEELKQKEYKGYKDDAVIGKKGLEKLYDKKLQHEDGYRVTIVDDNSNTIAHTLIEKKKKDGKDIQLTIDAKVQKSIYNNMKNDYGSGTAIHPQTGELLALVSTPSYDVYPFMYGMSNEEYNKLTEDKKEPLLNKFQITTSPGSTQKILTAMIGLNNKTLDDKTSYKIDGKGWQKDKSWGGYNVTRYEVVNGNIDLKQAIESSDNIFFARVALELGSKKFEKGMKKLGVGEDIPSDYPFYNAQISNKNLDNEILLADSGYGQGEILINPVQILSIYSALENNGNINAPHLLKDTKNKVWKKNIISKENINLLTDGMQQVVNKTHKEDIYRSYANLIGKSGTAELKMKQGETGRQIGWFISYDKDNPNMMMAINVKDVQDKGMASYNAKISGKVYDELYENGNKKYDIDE
Outline: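 MRSA strain harvested in stationary phase (OD600 >2.00). Membranes prepared by enzymatic lysis, freeze-thaw, sonication and ultracentrifugation, then preincubated with clavulanic acid 1 mg/ml. β-Lactam competition 10 min at 37°C, then Bocillin FL 40 μg/ml, 15 min at 37°C. SDS-PAGE, 520 nm imaging; IC50 = 50% inhibition of Bocillin FL labeling; 3 membrane isolations.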

[2] = Binding affinity to methicillin-resistant, vancomycin-intermediate, beta-lactamase-positive Staphylococcus aureus 1287 PBP2 by competitive binding assay
[3] = Binding affinity to methicillin-resistant, heteroresistant vancomycin-intermediate, beta-lactamase-negative Staphylococcus aureus 873 PBP1 by competitive binding assay
[4] = Binding affinity to methicillin-resistant, vancomycin-intermediate, beta-lactamase-positive Staphylococcus aureus 1287 PBP3 by competitive binding assay
Staphylococcus aureus [5] = test: Antibacterial activity against methicillin-resistant, vancomycin-intermediate, beta-lactamase-positive Staphylococcus aureus 1287 by macrodilution method; assay type: functional
Outline: (§1)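 CLSI broth macrodilution MICs. The S. aureus set is 5 MRSA strains (hVISA, VISA, VRSA) plus 1 MSSA. The S. pneumoniae set is 7 clonally unrelated clinical isolates, categorised by penicillin G against 2006 CLSI M100-S17 criteria (resistant ≥2 μg/ml, susceptible ≤0.06 μg/ml).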

Staphylococcus aureus [6] = test: Antibacterial activity against methicillin-, vancomycin-susceptible Staphylococcus aureus ATCC 29213 by macrodilution method; assay type: functional; outline: as §1
[7] = Binding affinity to methicillin-resistant, heteroresistant vancomycin-intermediate, beta-lactamase-negative Staphylococcus aureus 873 PBP4 by competitive binding assay
[8] = Binding affinity to methicillin-, vancomycin-resistant, beta-lactamase-positive Staphylococcus aureus 510 PBP4 by competitive binding assay
[9] = Binding affinity to methicillin-, linezolid-resistant, vancomycin-intermediate, beta-lactamase-positive Staphylococcus aureus 2149A PBP1 by competitive binding assay
[10] = Binding affinity to methicillin-, linezolid-resistant, vancomycin-intermediate, beta-lactamase-positive Staphylococcus aureus 2149A PBP3 by competitive binding assay
MecA [11] = biological target: T1, MecA; test: Binding affinity to methicillin-, linezolid-resistant, vancomycin-intermediate, beta-lactamase-positive Staphylococcus aureus 2149A PBP2a by competitive binding assay
Outline: (§2)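 MRSA grown in brain heart infusion and harvested in exponential phase (OD600 0.3–0.4). Membranes prepared by lysozyme/lysostaphin/DNase, freeze-thaw and sonication, then ultracentrifugation. Membranes preincubated with clavulanic acid 1 mg/ml to saturate PBPs other than PBP2a. Then β-lactam 10 min at 37°C and Bocillin FL 40 μg/ml, 15 min at 37°C. SDS-PAGE fluorescence; IC50 = 50% inhibition of Bocillin FL binding; 3 isolations.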

Streptococcus pneumoniae [12] = test: Antibacterial activity against penicillin-susceptible Streptococcus pneumoniae 1076 by macrodilution method; assay type: functional; outline: as §1
[13] = Binding affinity to methicillin-, linezolid-resistant, vancomycin-intermediate, beta-lactamase-positive Staphylococcus aureus 2149A PBP4 by competitive binding assay
[14] = Binding affinity to methicillin-, vancomycin-resistant, beta-lactamase-positive Staphylococcus aureus 510 PBP3 by competitive binding assay
[15] = Binding affinity to methicillin-resistant, heteroresistant vancomycin-intermediate, beta-lactamase-negative Staphylococcus aureus 873 PBP2 by competitive binding assay
MecA [16] = biological target: T1, MecA; test: Binding affinity to methicillin-resistant, vancomycin-intermediate, beta-lactamase-positive Staphylococcus aureus 1287 PBP2a by competitive binding assay; outline: as §2
[17] = Binding affinity to methicillin-, vancomycin-susceptible Staphylococcus aureus ATCC 29213 PBP2 by competitive binding assay
Outline: (§3)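 MSSA grown in brain heart infusion broth and harvested at OD600 0.3–0.4. Lysed with lysozyme, lysostaphin, DNase I, freeze-thaw and sonication; membranes collected at 100,000 × g. Membranes (100 μg protein) incubated with β-lactam 10 min at 37°C, then Bocillin FL 40 μg/ml, 15 min at 37°C. SDS-PAGE, fluorescence at 520 nm. IC50 is 50% inhibition of Bocillin FL binding; 3 membrane isolations.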

MecA [18] = biological target: T1, MecA; test: Binding affinity to methicillin-resistant, heteroresistant vancomycin-intermediate, beta-lactamase-negative Staphylococcus aureus 873 PBP2a by competitive binding assay; outline: as §2
Streptococcus pneumoniae [19] = test: Antibacterial activity against penicillin-resistant Streptococcus pneumoniae 1394 by macrodilution method; assay type: functional; outline: as §1
Staphylococcus aureus [20] = test: Antibacterial activity against methicillin-, linezolid-resistant, vancomycin-intermediate, beta-lactamase-positive Staphylococcus aureus 2149A by macrodilution method; assay type: functional; outline: as §1
Streptococcus pneumoniae [21] = test: Antibacterial activity against penicillin-resistant Streptococcus pneumoniae 2527 by macrodilution method; assay type: functional; outline: as §1
MecA [22] = biological target: T1, MecA; test: Binding affinity to methicillin-, vancomycin-resistant, beta-lactamase-positive Staphylococcus aureus 510 PBP2a by competitive binding assay; outline: as §2
[23] = Binding affinity to methicillin-resistant, heteroresistant vancomycin-intermediate, beta-lactamase-negative Staphylococcus aureus 873 PBP3 by competitive binding assay
Streptococcus pneumoniae [24] = test: Antibacterial activity against penicillin-resistant Streptococcus pneumoniae 24 by macrodilution method; assay type: functional; outline: as §1
[25] = Binding affinity to methicillin-, vancomycin-resistant, beta-lactamase-positive Staphylococcus aureus 510 PBP1 by competitive binding assay
[26] = Binding affinity to methicillin-, vancomycin-susceptible Staphylococcus aureus ATCC 29213 PBP3 by competitive binding assay; outline: as §3
[27] = Binding affinity to methicillin-, vancomycin-resistant, beta-lactamase-positive Staphylococcus aureus 510 PBP2 by competitive binding assay

SMILES	IC50 (MecA [1]) [µM]	IC50 [2] [µg/mL]	IC50 [3] [µg/mL]	IC50 [4] [µg/mL]	MIC (Staphylococcus aureus [5]) [µg/mL]	MIC (Staphylococcus aureus [6]) [µg/mL]	IC50 [7] [µg/mL]	IC50 [8] [µg/mL]	IC50 [9] [µg/mL]	IC50 [10] [µg/mL]	IC50 (MecA [11]) [µM]	MIC (Streptococcus pneumoniae [12]) [µg/mL]	IC50 [13] [µg/mL]	IC50 [14] [µg/mL]	IC50 [15] [µg/mL]	IC50 (MecA [16]) [µM]	IC50 [17] [µg/mL]	IC50 (MecA [18]) [µM]	MIC (Streptococcus pneumoniae [19]) [µg/mL]	MIC (Staphylococcus aureus [20]) [µg/mL]	further results
CO/N=C(\C(=O)N[C@@H]1C(=O)N2C(C(=O)O)=C(COC(C)=O)CS[C@H]12)c1csc(N)n1 [CEFOTAXIME]	1.1	1 (≈ 2.2 µM)	2 (≈ 4.39 µM)	1 (≈ 2.2 µM)	4 (≈ 8.78 µM)	2 (≈ 4.39 µM)	> 128	> 128	4 (≈ 8.78 µM)	2 (≈ 4.39 µM)	> 281	0.03 (≈ 0.0659 µM)	> 128	0.25 (≈ 0.549 µM)	0.5 (≈ 1.1 µM)	4.39	0.25 (≈ 0.549 µM)	> 281	4 (≈ 8.78 µM)	32 (≈ 70.3 µM)	MIC (Streptococcus pneumoniae [21]): 0.015 µg/mL (≈ 0.0329 µM); IC50 (MecA [22]): 2.2 µM; IC50 [23]: 0.25 µg/mL (≈ 0.549 µM); MIC (Streptococcus pneumoniae [24]): 1 µg/mL (≈ 2.2 µM); IC50 [25]: 0.5 µg/mL (≈ 1.1 µM); IC50 [26]: 1 µg/mL (≈ 2.2 µM); IC50 [27]: 0.25 µg/mL (≈ 0.549 µM)
CO/N=C(\C(=O)N[C@@H]1C(=O)N2C(C(=O)O)=C(CSc3nc(=O)c(O)nn3C)CS[C@H]12)c1csc(N)n1 [CEFTRIAXONE]	0.451	1 (≈ 1.8 µM)	2 (≈ 3.61 µM)	1 (≈ 1.8 µM)	8 (≈ 14.4 µM)	2 (≈ 3.61 µM)	> 128	> 128	4 (≈ 7.21 µM)	2 (≈ 3.61 µM)	3.61	0.03 (≈ 0.0541 µM)	> 128	0.25 (≈ 0.451 µM)	0.5 (≈ 0.902 µM)	3.61	0.25 (≈ 0.451 µM)	> 231	2 (≈ 3.61 µM)	64 (≈ 115 µM)	MIC (Streptococcus pneumoniae [21]): 0.03 µg/mL (≈ 0.0541 µM); IC50 (MecA [22]): 1.8 µM; IC50 [23]: 0.25 µg/mL (≈ 0.451 µM); MIC (Streptococcus pneumoniae [24]): 2 µg/mL (≈ 3.61 µM); IC50 [25]: 0.5 µg/mL (≈ 0.902 µM); IC50 [26]: 1 µg/mL (≈ 1.8 µM); IC50 [27]: 0.25 µg/mL (≈ 0.451 µM)
CC1(C)S[C@@H]2[C@H](NC(=O)Cc3ccccc3)C(=O)N2[C@H]1C(=O)O [PENICILLIN G]	12	4 (≈ 12 µM)	0.5 (≈ 1.5 µM)	0.25 (≈ 0.748 µM)	32 (≈ 95.7 µM)	1 (≈ 2.99 µM)	> 128	64 (≈ 191 µM)	2 (≈ 5.98 µM)	2 (≈ 5.98 µM)	5.98	0.03 (≈ 0.0897 µM)	> 128	4 (≈ 12 µM)	0.5 (≈ 1.5 µM)	12	8 (≈ 23.9 µM)	191	4 (≈ 12 µM)	64 (≈ 191 µM)	MIC (Streptococcus pneumoniae [21]): 2 µg/mL (≈ 5.98 µM); IC50 (MecA [22]): 191 µM; IC50 [23]: 0.03 µg/mL (≈ 0.0897 µM); MIC (Streptococcus pneumoniae [24]): 4 µg/mL (≈ 12 µM); IC50 [25]: 128 µg/mL (≈ 383 µM); IC50 [26]: 1 µg/mL (≈ 2.99 µM); IC50 [27]: 64 µg/mL (≈ 191 µM)
